Source: PubChem BioAssay (Johns Hopkins Ion Channel Center)
Only some compounds are listed: those with a hit (about 3.7% of all), similar ones and a draw of the others.
KCNQ1 pot = human KCNQ1 channel potentiation or activation; P51787; CHO-K1 KCNQ1, thallium flux FluxOR fluorescence; hits give high values; B-score at 10 µM; hit rate 0.35% among 310,000; AID 2648;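 active means fluorescence ratio B-score, a plate-corrected score, at least three library SD, with initial intensity B-score within 5 SD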
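System: CHO-K1 cells stably expressing KCNQ1 / Medium: assay buffer for compound exposure, DMSO matched across wells / Reagent: thallium- and potassium-containing depolarizing buffer / Compound: one concentration, matched DMSO / Incubation: 20 min compound pretreatment at room temperature / Measured by: kinetic FluxOR fluorescence, 10 s baseline plus 110 s post-stimulus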
KCNK9 block = blocks the human KCNK9 two-pore domain potassium channel; HEK293 KCNK9, FluxOR thallium flux fluorescence; hits give low values; B-score at 10 µM; hit rate 1.2% among 310,000;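 active means ratio B-score over 3 SD below the library mean, with starting fluorescence within 5 SD of its mean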;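 further: negative B-score means less thallium flux so channel inhibition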
Target sequence (Q9NPC2 whole entry, looked up, the tested form may be a part): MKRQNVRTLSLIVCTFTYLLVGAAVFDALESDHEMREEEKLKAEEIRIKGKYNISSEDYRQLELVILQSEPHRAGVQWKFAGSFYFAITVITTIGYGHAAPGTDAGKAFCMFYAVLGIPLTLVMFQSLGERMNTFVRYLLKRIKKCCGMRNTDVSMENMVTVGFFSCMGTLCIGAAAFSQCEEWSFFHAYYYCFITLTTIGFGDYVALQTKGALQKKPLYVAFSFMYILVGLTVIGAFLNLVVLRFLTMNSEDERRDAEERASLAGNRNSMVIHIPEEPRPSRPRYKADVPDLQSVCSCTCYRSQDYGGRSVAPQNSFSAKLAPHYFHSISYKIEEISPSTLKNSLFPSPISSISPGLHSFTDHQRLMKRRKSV
Kir21 block = Kir2.1 (mouse) channel inhibition | B-score at 10 µM | hit rate 0.85% among 310,000 | HEK293-Kir2.1, FluxOR thallium flux fluorescence; hits give low values | P35561;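 active means fluorescence ratio B-score at or below minus 3 SD of library scores, with starting-brightness B-score within 2 SD, cut at about -4.2 in these data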;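 further: channel flux triggered by added potassium and thallium sulfate stimulus; B-score of peak minus minimum fluorescence over baseline after thallium stimulus; more negative B-score means stronger Kir2.1 block with less thallium influx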
hERG rescue = shields human hERG channel from block by proarrhythmic agents; CHO-hERG, FluxOR thallium flux, dofetilide IC70 present; activation (rescue from dofetilide block), less the hit threshold, % at 10 µM; AID 1511; hit rate 0.51% among 310,000;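 active means activation above the mean of controls blocked by dofetilide plus 5 SD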;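 further: thallium influx through hERG after potassium depolarization seen as dye fluorescence rise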
KCNQ1 inh = inhibitors of human KCNQ1 potassium channel; B-score at 10 µM; AID 2642; CHO-K1 KCNQ1, FluxOR thallium flux fluorescence; hits give high values; hit rate 1.3% among 310,000;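 active means compounds whose thallium flux B-score, printed positive for inhibition, exceeds three library SD while starting fluorescence stays within three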;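 further: channel opened by potassium depolarization with thallium stimulus after 20 min compound exposure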
KCNK3 block = human KCNK3 channel inhibition, primary screen; O14649; CHO-KCNK3 thallium flux, FluxOR fluorescence; hits give low values; B-score at 10 µM; hit rate 0.84% among 340,000; AID 602410;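 active means B-score under library mean minus 4 SD, starting fluorescence ratio at most library mean plus 5 SD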;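 further: more negative B-score means stronger inhibition of thallium flux through KCNK3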
Numbers stand for hits; – = inactive; · = no result given.

SMILES	KCNQ1 pot	KCNK9 block	Kir21 block	hERG rescue	KCNQ1 inh	KCNK3 block
CC1(C)Cc2cccc(OCC(=O)OCC(=O)NCc3ccccc3)c2O1	–	–	-4.3	–	–	–
CC1(c2ccccc2)NC(=O)N(CC(=O)Nc2ccccc2N2CCCC2)C1=O (configuration not stated)	–	–	–	–	–	–
O=S1(=O)C=C(SCc2ccc(F)cc2)Nc2ccccc21	–	–	–	–	–	–
Cc1cc(/C=N/n2c(COc3ccccc3)nc3ccccc3c2=O)c(O)c([N+](=O)[O-])c1	–	–	–	–	13	–
Nc1nonc1C(=O)NCCNC(=O)c1cccc(Cl)c1	–	–	–	–	–	–
Cc1ccc(CNC(=O)c2ccc(N3CCc4ccccc43)c([N+](=O)[O-])c2)cc1	–	–	-6.5	–	–	–
Cc1cc(C)c(S(=O)(=O)c2ccccc2)c(OC(=O)c2ccc(Cl)cc2Cl)n1	·	·	·	·	·	–
Cc1ccc(Nc2cc(C)nc(NCc3ccccc3)n2)cc1	–	–	-5.5	–	–	–
Cc1nn(C(=O)c2cccc([N+](=O)[O-])c2)c(C)c1Sc1ccccc1	–	–	-4.3	–	–	–
Cc1cccc(NC(=O)c2ccc(Cl)c(S(=O)(=O)N3CCc4ccccc43)c2)n1	·	·	·	·	·	-11
Cc1ccccc1C(=O)NC1CCN(CC(=O)Nc2ccccc2Cl)CC1	–	–	–	–	–	–
CC1=NN(c2ccccc2)C(=O)/C1=C\c1c(C)[nH]n(-c2ccccc2)c1=O	–	–	–	–	–	–
CCN(CC)S(=O)(=O)c1ccc(N2CCCCC2)c(NC(=O)/C=C/c2cc(OC)c(OC)c(OC)c2)c1	–	-6.86	–	–	–	–
Cc1sc(NC(=O)CSc2nc(N)cc(N)n2)c(C#N)c1C	–	–	–	–	–	–
COc1cccc(/C=N/NC(=O)c2c(C)nc3ccc(Cl)cn23)c1O	–	–	–	–	–	–
CCCCC/C=N/NC(=O)c1[nH]c2ccc([N+](=O)[O-])cc2c1C	–	–	–	–	–	–
Cc1cc(NC(=O)COC(=O)c2cnccn2)ccc1Br	·	·	·	·	·	–
O=C(NC(=S)N1CCN(C/C=C/c2ccccc2)CC1)c1c(F)cccc1F	7	–	–	–	–	–
CN(c1ccc(C(=O)Nc2cccc(O)c2)cc1)S(=O)(=O)c1ccccc1	–	–	-4.8	–	–	–
Cc1ccc(S(=O)(=O)n2nc(-n3c(C)ccc3C)c3c(F)cccc32)c2ccccc12	–	–	–	–	–	–
O=C(NCc1ccccc1)C1=C[C@@H](C2CC2)C[C@@H](OCc2ccc(CO)cc2)O1	–	–	–	–	–	–
CCOC(=O)c1sc(NC(=O)Nc2ccccc2)cc1C	–	–	–	–	6	–
Cc1ccc(C(=O)N(Cc2nc(-c3ccc(C)cc3)no2)C(C)C)cc1	–	–	–	–	–	–
COc1cc(OC)cc(C(=O)N2CCN(C(=O)c3cccnc3)CC2)c1	–	–	–	–	–	–
COc1ccc(NC(=O)CSc2nc3scc(C)c3c(=O)[nH]2)cc1	–	–	–	–	–	–
SMILES	KCNQ1 pot	KCNK9 block	Kir21 block	hERG rescue	KCNQ1 inh	KCNK3 block
Cc1oc(C)c2c(=O)ccc3c(c12)OC(N)=C(C#N)C3c1ccccc1Cl (configuration not stated)	–	–	–	–	6	–
O=C(CSc1nnc(C2CC2)n1C1CC1)c1cc(F)ccc1F	·	·	·	·	·	–
Cc1ccc(S(=O)(=O)Nc2ccc(O)c3cccnc23)cc1	–	–	-4.5	–	–	–
O=C(CCNC(=O)c1ccc([N+](=O)[O-])cc1)NC1CCCc2ccccc21 (configuration not stated)	·	·	·	·	·	–
CCOc1ccc(N2CC(C(=O)NCCc3c[nH]c4ccc(C)cc34)CC2=O)cc1 (configuration not stated)	–	–	–	–	–	–
Cc1ccc(S(=O)(=O)N2CCC(=O)N(C(COC(=O)Nc3ccccc3)Cc3ccccc3)CC2)cc1 (configuration not stated)	–	-6.7	–	–	–	–
O=[N+]([O-])c1ccc(N2N=C(c3ccccc3)CC2c2ccccc2O)cc1 (configuration not stated)	–	–	–	–	–	–
CC(C)c1nc2sc3ccccc3c(=O)c2c(=O)n1Cc1ccccc1	–	–	–	–	6	–
COc1ccc(NC(=O)CSc2nnc(C3CC3)n2N)cc1	–	–	–	–	–	–
CC(C)n1cc(NC(=O)c2cc(-c3ccccc3)on2)cn1	11	–	–	–	–	–
Cc1ccc(Oc2cc(NC(=O)CCCn3nc([N+](=O)[O-])c(Cl)c3C)cc([N+](=O)[O-])c2)cc1	–	–	–	–	7	–
